Compound activity from PubChem.
The list is not random: actives were taken first. Their share in the collection is about 2.6%.
CHT inh – inhibits the human high affinity choline transporter; Q9GZV3; AID 488975; CHT-expressing cells, membrane potential dye, choline response; hits give low values; 0.86% of 310,000 active; B-score at 10 µM;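 active = B-score over 3 SD under the library average, and starting fluorescence ratio not unusually high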;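 note: choline stimulus applied at its EC90 after an EC20 pre-addition; B-score computed on integrated fluorescence ratio after choline addition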
Target sequence (Q9GZV3 whole entry, looked up): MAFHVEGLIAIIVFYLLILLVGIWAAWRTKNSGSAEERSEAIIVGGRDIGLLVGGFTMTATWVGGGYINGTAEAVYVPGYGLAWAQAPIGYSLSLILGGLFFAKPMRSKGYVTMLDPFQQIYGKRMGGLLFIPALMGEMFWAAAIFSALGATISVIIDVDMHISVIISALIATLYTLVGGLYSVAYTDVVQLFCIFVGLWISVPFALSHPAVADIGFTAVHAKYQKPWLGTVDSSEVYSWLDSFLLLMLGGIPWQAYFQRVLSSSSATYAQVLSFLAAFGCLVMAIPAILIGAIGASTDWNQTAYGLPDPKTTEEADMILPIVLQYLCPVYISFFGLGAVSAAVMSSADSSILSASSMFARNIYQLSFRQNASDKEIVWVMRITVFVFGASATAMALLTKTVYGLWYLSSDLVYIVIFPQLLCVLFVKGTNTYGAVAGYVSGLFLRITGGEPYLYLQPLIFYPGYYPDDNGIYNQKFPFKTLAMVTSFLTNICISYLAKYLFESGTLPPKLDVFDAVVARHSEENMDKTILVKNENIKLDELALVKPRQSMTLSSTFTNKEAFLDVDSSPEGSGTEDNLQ
Rad51 HR inh – blocks human Rad51 in homologous recombination; hRad51 DNA strand exchange, fluorescence dequenching; inhibition, % at 10 µM; AID 1385; 0.085% of 200,000 active;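 active = inhibition above 40% at the single screening dose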;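 note: 0% = DMSO control wells and 100% = blanks with heterologous ssDNA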
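Assay system: Human Rad51 nucleoprotein filaments preassembled on unlabelled ssDNA | Reagent: Donor/quencher-labelled 47-bp dsDNA substrate | Doses: One concentration, 10 µM final | Times: 37 °C 15-min filament assembly, 30-min compound preincubation, 15-min exchange | Technique: Fluorescein emission 520 nm, excitation 485 nm | Benchmarks: Plate control and blank wells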
CHT allo act – human CHT allosteric activation; 0.49% of 310,000 active; CHT-expressing cells, membrane potential dye, choline EC20; hits give high values; LV-AA mutant CHT in HEK293 cells; B-score at 10 µM; Q9GZV3; AID 488977;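 active = initial fluorescence not abnormally high and integrated response B-score, plate-corrected, over 3 SD above library mean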
KCC2 mod – modulates chloride dependent transport by human KCC2; B-score of Tl+ flux slope (higher = more flux/activation; lower = inhibition) at 10 µM; 2.2% of 190,000 active; KCC2 cells, thallium flux FluoZin-2 fluorescence; Q9H2X9;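 active = thallium flux slope and its plate-corrected score both differing from the plate sample mean at a set confidence after two filtering rounds, in either direction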;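 note: slope of fluorescence scaled to starting intensity during 10 to 20 s after thallium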
CHT act confirm – confirmation of human choline transporter (CHT) activators | shares compounds with CHT allo act | CHT-expressing cells, membrane potential dye fluorescence (FDSS); % of choline EC20–EC90 response window; HEK293 expressing CHT LV-AA mutant; choline added at its EC20 | activation, % at 10 µM | 91% of 2,500 active;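 active = primary screen active, with duplicate mean activation above negative control mean plus 3 SD, cut at about 11% in these data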
HEK293 MP dye – activity in parental HEK293 cells lacking CHT | shares compounds with CHT allo act | membrane potential dye fluorescence (FDSS); measured after EC20 choline addition | ratio readout change at 10 µM, hits read low | 62% of 2,500 active | AID 623908;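 active = duplicate-averaged ratio beyond 3 SD from buffer wells, up or down, though filed actives are nearly all decreases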
Numbers without * were called inactive; i = inactive; nt = no result given.

SMILES	CHT inh	Rad51 HR inh	CHT allo act	KCC2 mod	CHT act confirm	HEK293 MP dye
Cc1noc(C)c1COC(=O)c1ccccc1Oc1ccccc1	i	-4	i	-0.19	14*	i
COC(=O)C1=C(C)N(Cc2ccccc2)C(=NCc2ccc(OC)cc2)N[C@H]1c1cccc(F)c1	i	nt	i	nt	20*	i
Cc1ccc(NCc2nnc(SC(C)C(=O)N/N=C/c3ccc(C)o3)n2-c2ccccc2)cc1 (stereo unspecified)	i	0	i	-0.19	nt	nt
COc1ccc2nc(C)cc(N3CCC(C(N)=O)CC3)c2c1	i	8	7.2*	0.31	61*	-76*
O=C(Cn1c(-c2ccccc2)c[n+]2ccsc12)c1ccc([N+](=O)[O-])cc1	i	-4	8.6*	0.036	66*	-61*
CCN(Cc1ccccc1)C(=O)c1nn(-c2ccc(OC)cc2)c(=O)c2c1c1ccccc1n2C	i	4	i	-2.2	46*	i
CCOC(=O)CNC(=O)CSc1cc(C)nc2ccc(OC)cc12	i	9	i	-0.037	44*	-42*
CC(C)(C)OC(=O)N[C@H](Cc1ccccc1)C(=O)N1CCC[C@@H]1C(=O)O	i	nt	i	nt	nt	nt
CCC(CC)NC(=O)COc1ccc(OC)cc1C=O	i	-1	i	0.76	nt	nt
CCOc1ccc(NC(=O)c2ccc(N3CC4CC(C3)c3cccc(=O)n3C4)c(N)c2)cc1 (stereo unspecified)	i	nt	i	nt	nt	nt
Cc1ccc(OC(C)C(=O)N/N=C/c2ccccn2)cc1 (stereo unspecified)	i	-3	i	nt	nt	nt
CCn1nc(C(=O)OCC(=O)N2CC(=O)Nc3ccccc32)c2ccccc2c1=O	i	-6	i	-2.5	nt	nt
O=C(CSc1nc2ccccc2[nH]1)N1CCN(c2ccccc2)CC1	i	2	i	-0.46	nt	nt
O=C(/C=C/c1cccc([N+](=O)[O-])c1)N1CCN(c2ccccc2F)CC1	i	8	i	-0.84	nt	nt
Nc1c2c(nc3ccn(-c4ccccc4)c(=O)c13)CCCCC2	i	0	i	0.36	49*	-50*
COc1ccc(COC(=O)c2cc([N+](=O)[O-])ccc2N2CCOCC2)cc1F	i	nt	9.4*	nt	67*	i
CCC(C(=O)NCC1CCCO1)N(Cc1ccc(F)cc1)C(=O)CNS(=O)(=O)c1ccccc1 (stereo unspecified)	i	nt	i	nt	nt	nt
Cc1ccc(-c2nn(-c3ccccn3)c(=O)c3ccccc23)cc1C	i	27	i	-2	nt	nt
CCN1CCN(c2cc(C)c3cc(NC(=S)N4CCCC(C)C4)ccc3n2)CC1 (stereo unspecified)	i	2	i	1	nt	nt
CC(C)(C)c1ccc(C(=O)Nc2cccnc2)cc1	i	nt	i	nt	nt	nt
O=C(CSc1nnc(SCc2ccc(Cl)cc2)s1)N/N=C/c1c[nH]c2ccccc12	i	8	i	-2.4	nt	nt
NC(=O)c1ccsc1NC(=O)C1CCCN1S(=O)(=O)c1ccc(Cl)cc1 (stereo unspecified)	i	7	i	nt	nt	nt
CC1CC(C)CN(S(=O)(=O)N2CCC(C(=O)NCc3ccco3)CC2)C1 (stereo unspecified)	i	-2	i	0.51	nt	nt
Cc1cccc(/C=N/n2c(-c3ccccn3)n[nH]c2=S)c1	i	-5	i	-0.42	nt	nt
N=c1c2c3c(sc2ncn1CCN1CCOCC1)CCCCC3	i	1	i	nt	69*	-32*
SMILES	CHT inh	Rad51 HR inh	CHT allo act	KCC2 mod	CHT act confirm	HEK293 MP dye
CCC1=Nc2ccc(Br)cc2C(c2ccccc2)N1CC(=O)OC (stereo unspecified)	i	-5	11*	-0.07	14*	i
C[n+]1cccc2ccc3c(c21)OC(N)=C(C#N)C3c1ccccc1 (stereo unspecified)	i	15	10*	-0.1	72*	-80*
O=C(c1cccc2nccnc12)N1CCCC(Nc2ccc(F)c(F)c2)C1 (stereo unspecified)	i	nt	i	nt	nt	nt
C/C(CCC1CC(C)(C)OC1=O)=N\NC(N)=S (stereo unspecified)	i	27	i	0.22	nt	nt
CN(C)S(=O)(=O)N(CC(=O)NCCSCc1ccc(Cl)cc1)c1ccccc1	i	nt	8*	3.5	1	i
Cc1cc(NCc2ccco2)nc2cc(O)ccc12	i	-2	8.6*	0.38	29*	-42*
CCN1C(=O)c2cccc3c(S(=O)(=O)NCCCN4CCOCC4)ccc1c23	i	0	7*	nt	59*	-54*
O=C(NCc1ccccc1C(F)(F)F)C1CC(c2cc(C(F)(F)F)cc(C(F)(F)F)c2)=NO1 (stereo unspecified)	i	-12	i	0.014	nt	nt
Cc1ccc(OCC(O)Cn2c(=N)n(CCN3CCCCC3)c3ccccc32)cc1 (stereo unspecified)	i	3	9.6*	nt	20*	i
COc1cc(/C=N/Nc2nncc3ccccc23)cc(OC)c1OC	i	nt	7.6*	nt	40*	-48*
COc1ccc(C2=NN(C(=O)CN3CCCCC3)C(c3ccc(C)cc3)C2)cc1 (stereo unspecified)	i	4	i	-0.53	nt	nt
O=C(/C=C/c1cccc(F)c1)NNC(=O)c1ccncc1	i	nt	i	nt	nt	nt
COc1cc(Nc2c3c(nc4ccccc24)CCC3)cc(OC)c1OC	i	nt	i	nt	36*	-36*
CCCCCC[N+](C)(C)CC/C=C1/c2ccccc2Sc2ccc(Cl)cc21	i	-11	i	0.04	44*	-27*
CCN(CC)CCn1c(=N)n(CC(=O)c2ccc(Br)s2)c2ccccc21	i	1	6.4*	-1.3	21*	i
CC(C(=O)Nc1ccccc1C(F)(F)F)N1CCN(C)CC1 (stereo unspecified)	i	nt	i	nt	nt	nt
O=C(Cn1cnc2scc(-c3ccc(Br)cc3)c2c1=O)N1CCOCC1	i	-5	i	0.19	nt	nt
Cc1ccc(C(=O)Nc2ccccc2N2CCCCC2)cc1[N+](=O)[O-]	i	-5	i	0.018	nt	nt
CCCC[n+]1ccn(-c2nc3c([N+](=O)[O-])cccc3n2C)c1	i	nt	i	nt	67*	-55*
COc1ccc(-c2nc3cccc(C)n3c2NCC2CCCO2)cc1O (stereo unspecified)	i	-14	i	-0.076	54*	-57*
CCc1ccc(NC(=O)c2c(C(=O)Nc3ccccc3)sc3nc(C)cc(=O)n23)cc1	i	-2	i	-0.83	nt	nt
COc1ccccc1N1CCN(C(c2ccccc2)c2nnnn2CCc2ccccc2)CC1 (stereo unspecified)	i	-7	i	-0.73	17*	i
O=[N+]([O-])c1cccc(-c2cc3cccc[n+]3cc2-c2cccc([N+](=O)[O-])c2)c1	i	nt	14*	0.17	77*	-75*
CN1CCN(c2ccccc2NC(=O)c2ccc(OCc3ccccc3)cc2)CC1	i	nt	i	-2.1	27*	-33*
